Screening data from PubChem BioAssay.
YB-1 expression – YB-1 expression inhibition | 30,000 tested, 0.37% active | delta delta Cp (YB-1 minus CDIP) (no concentration beside the values) | U2OS, qRT-PCR YB-1 vs CDIP delta delta Cp, 16 h; active compounds read high; zero = DMSO, each unit about twofold;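 active means delta delta Cp rounded down to an integer at or above 3, about 3 SD of DMSO wells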;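 further: higher means less YB-1 transcript or more CDIP transcript relative to DMSO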
T cruzi HTS – inhibitors of intracellular Trypanosoma cruzi | intracellular Trypanosoma cruzi in host cells, plate reader | activity score (inhibition), % at 5.01 µM | AID 651903 | 22,000 tested, 4.9% active; in the data active means activity score above about 55%;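 further: parasites and compound incubated about four days before reading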
INS-1E ATP HTS – rescue of cytokine-induced death in INS-1E beta cells. INS-1E cytokine-induced death, ATP luminescence, 48 h; normalised: neutral wells 0, positive control 100. protection from cytokine-induced ATP loss, % at 10 µM. 20,000 tested, 0.1% active;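 active means mean replicate protection from cytokine-induced ATP loss at least 50% and at least 75% of replicates each reaching 50%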
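assay system = INS-1E rat insulinoma cells | amount = 8000 cells per well | medium = phenol-red-free RPMI with 5% fetal bovine serum | doses = one compound concentration, pin transfer | timing = 48 h cytokine plus compound treatment, 10 min reagent incubation | also added = IL-1β, TNF-α and IFN-γ cytokine mix | signal = CellTiter-Glo luminescence measuring cellular ATP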
Of the large screens only hits and unclear results are named; the others gave an inactive call. This is one part of a sample in which hits are shown more often than they occur.

C[C@H](CO)N1C[C@H](C)[C@H](CN(C)Cc2ccc(Oc3ccccc3)cc2)Oc2ccc(NC(=O)Nc3ccc(C(F)(F)F)cc3)cc2CC1=O	T cruzi HTS 64
CC1(C)O[C@H]2CC(=O)OC[C@@]23[C@H]1CC(=O)[C@@]1(C)C2=CC(=O)O[C@@H](c4ccoc4)[C@]2(C)CC[C@@H]13	none (no result: T cruzi HTS, INS-1E ATP HTS)
Cc1ccc(S(=O)(=O)Nc2ccc3c(c2)C(=O)N([C@H](C)CO)C[C@H](C)[C@@H](CN(C)C(=O)Nc2ccc(C(F)(F)F)cc2)OCCCC[C@@H](C)O3)cc1	T cruzi HTS 74.8
C[C@@H]1CN([C@H](C)CO)C(=O)c2cccc(NC(=O)CCCCCC(=O)Nc3ccccc3N)c2O[C@@H]1CN(C)S(=O)(=O)c1ccc(F)cc1	T cruzi HTS 61
C[C@H]1CN([C@@H](C)CO)C(=O)c2cccc(NC(=O)Nc3ccc(F)cc3)c2O[C@H]1CN(C)Cc1ccc(C(=O)Nc2ccccc2N)cc1	T cruzi HTS 58.7
C[C@@H]1CN([C@H](C)CO)C(=O)Cc2cc(NC(=O)Nc3ccc(C(F)(F)F)cc3)ccc2O[C@@H]1CN(C)S(=O)(=O)c1cccs1	T cruzi HTS 66
Cc1ccc(S(=O)(=O)Nc2ccc3c(c2)C(=O)N([C@H](C)CO)C[C@H](C)[C@@H](CN(C)C(=O)Nc2ccc(F)cc2)OCCCC[C@@H](C)O3)cc1	none
O=C(CCCCC(=O)N/N=C\c1ccc2ccccc2n1)NO	none
O=C(C1Cc2ccccc2C1)N1CCOCC1	none (no result: T cruzi HTS, INS-1E ATP HTS)
Cc1cc(C(=O)Nc2cccc3c2O[C@H](CN(C)C(=O)Nc2ccccc2)[C@@H](C)CN([C@@H](C)CO)C3=O)n(C)n1	none
COc1cc(Cl)c(/C=N/NC(=O)CCCCCCC(=O)Nc2ccccc2O)c(Cl)c1OC	none
C[C@H]1CN([C@@H](C)CO)C(=O)c2cccc(NC(=O)c3ccc(-c4nccs4)cc3)c2O[C@H]1CN(C)Cc1ccc(Cl)c(Cl)c1	T cruzi HTS 62
O=C(O)CCc1ccc(F)cc1	none (no result: T cruzi HTS, INS-1E ATP HTS)
CC(C)(C)Nc1cccccc1=NCc1ccccc1	none (no result: T cruzi HTS, INS-1E ATP HTS)
O=C(COc1ccccc1O)N1CCCC1	none (no result: T cruzi HTS, INS-1E ATP HTS)
C[C@H](CO)N1C[C@H](C)[C@H](CN(C)S(=O)(=O)c2cccs2)Oc2c(NC(=O)c3nc4ccccc4s3)cccc2C1=O	T cruzi HTS 76
C/C=C/C1=CC(=O)[C@H](O)[C@H]1O	none (no result: T cruzi HTS, INS-1E ATP HTS)
C[C@H]1CN([C@@H](C)CO)C(=O)Cc2cc(NC(=O)c3ccncc3)ccc2O[C@H]1CN(C)Cc1ccc(-c2ccccc2)cc1	T cruzi HTS 77.5
C[C@H](CO)N1C[C@H](C)[C@H](CN(C)Cc2ccc(Cl)c(Cl)c2)Oc2c(NC(=O)c3ccc(-c4nccs4)cc3)cccc2C1=O	T cruzi HTS 60
C[C@H](CO)N1C[C@H](C)[C@H](CN(C)Cc2ccccc2)Oc2ccc(N(C)C)cc2C1=O	none
COCC(=O)Nc1cc(Sc2ccccc2)ccc1N=C(NC(C)=O)NC(C)=O	none (no result: T cruzi HTS, INS-1E ATP HTS)
Cc1cc(C(=O)Nc2cccc3c2O[C@H](CN(C)Cc2ccc(-c4ccccc4)cc2)[C@H](C)CN([C@@H](C)CO)C3=O)n(C)n1	none
C[C@@H]1CCCCO[C@H](CN(C)Cc2ccc(Cl)c(Cl)c2)[C@@H](C)CN([C@H](C)CO)C(=O)c2cc(NC(=O)Nc3ccc(F)cc3)ccc2O1	T cruzi HTS 86
Cc1ccc2cc3c(nc2c1)N(c1ccc(C(=O)NCc2ccco2)cc1)CC3	none (no result: T cruzi HTS, INS-1E ATP HTS)
COC(=O)C1=CO[C@@H](O[C@@H]2O[C@H](CO)[C@@H](O)[C@H](O)[C@H]2O)[C@H]2[C@@H]1C=CC21C=C([C@H](C)OC(=O)/C=C/c2ccc(O)cc2)C(=O)O1 (some centres undefined)	none (no result: T cruzi HTS, INS-1E ATP HTS)
Cc1ccc(C(O)C(=O)c2ccccc2)o1 (centres undefined)	none (no result: T cruzi HTS, INS-1E ATP HTS)
COc1ccc(S(=O)(=O)N(C)C[C@H]2Oc3c(NC(=O)c4nc5ccccc5s4)cccc3C(=O)N([C@H](C)CO)C[C@@H]2C)cc1	none
C[C@@H]1CN([C@@H](C)CO)C(=O)c2cccc(NC(=O)CCCCCC(=O)Nc3ccccc3N)c2O[C@H]1CN(C)S(=O)(=O)c1ccc(F)cc1	none
S=C(NCC1CC1)Nc1ccc2[nH]ccc2c1	none (no result: T cruzi HTS, INS-1E ATP HTS)
